In the library only some 2.9% were active in any assay of this set; here they are far more common.
MEKK2 mut-MEK5 = signal of MEK5 binding to mutant human MEKK2 PB1 domain; bead flow cytometry, Alexa488-MEK5 binding to MEKK2 mutant; percent response, % at 10 µM; 290,000 compounds, 0.35% hits; AID 1530; in the data active = percent response above about 24%, passing the limit was not always enough
Apaf1 inhib = inhibitors of human Apaf-1 apoptosome | inhibition, % at 20 µM | reconstituted apoptosome caspase-3 activity, DEVD-Rh110 fluorescence | AID 489030 | O14727 | 330,000 compounds, 0.71% hits; active = inhibition of at least 40% at 20 µM;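 note: plate controls were DMSO wells for no effect and DEVD-CHO caspase inhibitor wells for full effect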
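System: reconstituted apoptosome with Apaf-1, cytochrome c, caspase-9, procaspase-3, dATP; Signal: Rh110 fluorescence intensity; Schedule: 30 min compound preincubation, 50 min activation, room temperature; Reagent: cytochrome c trigger plus (Z-DEVD)2-Rh110 caspase-3 substrate.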
MEKK3 PB1 HTS = MEKK3-MEK5 PB1 interaction, increase or decrease; Q99759; bead-based flow cytometry, Alexa488-MEK5 binding to MEKK3; actives lie on both sides; 0 = blocked by unlabeled MEK5, 100 = vehicle; binding response (% of control), % at 10 µM; 290,000 compounds, 1.4% hits; AID 1529;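 active = binding response more than 3 SD above or below the average of its plate-row segment, actives on both sides; inconclusive = wells at one plate position flagged as instrument error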;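 note: Alexa488 bead fluorescence after subtracting the streptavidin-only scavenger bead signal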
UBC13 inh = human UBC13 polyubiquitination inhibition; UBC13 polyubiquitin chain formation, TR-FRET; inhibition, % at 20 µM; P61088; 330,000 compounds, 0.47% hits; in the data active = inhibition above about 45%, passing the limit was not always enough; inconclusive = no clear call, values can overlap the other calls
Target sequence (P61088 whole entry, looked up): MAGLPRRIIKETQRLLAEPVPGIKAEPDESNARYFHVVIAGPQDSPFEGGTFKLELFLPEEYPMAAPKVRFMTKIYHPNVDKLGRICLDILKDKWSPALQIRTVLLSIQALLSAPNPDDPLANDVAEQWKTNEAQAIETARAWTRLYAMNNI
MEKK2wt PB1 HTS = raises or lowers MEK5 binding to wildtype human MEKK2 PB1 domain; AID 1531; binding response (% of control), % at 10 µM; bead flow cytometry, Alexa488-MEK5 binding to MEKK2 WT; actives lie on both sides; 290,000 compounds, 1.1% hits; in the data active = binding response below about 67% or above about 130%; inconclusive = no clear call, values can overlap the other calls; inactive = in between
Casp3 counter = inhibits human caspase-3 in UBC13 counter-screen. 1,400 compounds, 4% hits. Recombinant caspase-3, Caspase-Glo 3/7 luminescence, 60 min. inhibition, % at 20 µM. shares compounds with UBC13 inh;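 active = mean inhibition across replicates above about 26%, limit read from the data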;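 note: plate controls were DMSO with caspase-3 for no effect and DMSO wells lacking enzyme for full effect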
Target sequence (P42574 whole entry, looked up): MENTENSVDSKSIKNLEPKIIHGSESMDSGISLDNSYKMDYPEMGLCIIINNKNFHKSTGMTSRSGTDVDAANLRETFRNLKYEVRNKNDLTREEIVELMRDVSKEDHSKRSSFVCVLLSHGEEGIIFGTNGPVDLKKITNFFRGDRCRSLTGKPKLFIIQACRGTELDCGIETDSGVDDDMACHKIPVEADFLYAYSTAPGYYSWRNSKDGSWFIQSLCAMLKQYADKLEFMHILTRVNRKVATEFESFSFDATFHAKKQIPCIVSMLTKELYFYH
UBC13 conf = human UBC13 polyubiquitin inhibition, confirmed; shares compounds with UBC13 inh; AID 488859; UBC13 polyubiquitination, TR-FRET, biochemical; 1,400 compounds, 68% hits; inhibition, % at 10 µM; in the data active = inhibition above about 45%; inconclusive = no clear call, values can overlap the other calls
Starred values were filed as active, the others as inactive; ? = inconclusive; / = no result given; [ ] = another dose, or the depositor's remark.

SMILES | MEKK2 mut-MEK5 | Apaf1 inhib | MEKK3 PB1 HTS | UBC13 inh | MEKK2wt PB1 HTS | Casp3 counter | UBC13 conf
COc1ccc(-c2nc(=S)c3ccc4ccccc4c3[nH]2)cc1 | -10 | / | 95 | / | 86 | / | /
CC1(C)Cc2c(sc(NC(=O)c3ccc4c(c3)OCCO4)c2C(N)=O)C(C)(C)N1 | 12 | 4 | 109 | 55* | 124 | -4 | 70*
COc1ccc2cc(C(c3nnnn3C(C)(C)C)N3CCc4ccccc4C3)c(=O)[nH]c2c1 (centres undefined) | / | 31 | / | -11 | / | / | /
CCOc1ccc(N(C(=O)c2snc(C(N)=O)c2N)C(C(=O)NC2CCCC2)C(C)C)cc1 (centres undefined) | 1 | 29 | 99 | 70* | 96 | 5 | 78*
CCCCOc1ccc(C(=O)NNC(=O)c2cnccn2)cc1OC | / | -5 | / | 64* | / | -3 | 24
CCOC(=O)C(=NC1CCS(=O)(=O)C1)NNc1cc(Cl)ccc1Cl (centres undefined) | 1 | -10 | 91 | 68* | 92 | -5 | 57*
CC1(c2ccccc2)NC(=O)N(CC(=O)Nc2ccc(N3CCOCC3)cc2)C1=O (centres undefined) | / | -5 | / | -10 | / | / | /
CC(C)(C)c1ccc(C(=O)N/N=C/c2ccccn2)cc1 | 1 | 9 | 97 | 65* | 97 | 5 | 87*
CCOC(=O)N/N=C/c1cn(CCCOc2ccc(C)cc2)c2ccccc12 | -1 | 20 | 109 | -1 | 99 | / | /
CC1Cc2ccccc2N1Cc1cccc([N+](=O)[O-])c1 (centres undefined) | 1 | 12 | 100 | -11 | 103 | / | /
CCN1CCN(CCNC(=O)c2ccc3nc(-c4cccc(C)c4)c(-c4cccc(C)c4)nc3c2)CC1 | 25* | 47* | 104 | 54* | 151* | -2 | 84*
NC(=O)c1nsc(C(=O)N(c2cccc(F)c2)C(C(=O)NC2CCCC2)c2ccco2)c1N (centres undefined) | -37 | 2 | 1.0*[inhibitor] | 53* | 0.0*[inhibitor] | -1 | 33
COc1ccc(CCNC(=O)C2CCCN(c3ncccn3)C2)cc1 (centres undefined) | 7 | -10 | 103 | 3 | 106 | / | /
CC(C)(C)c1ccc(-c2nnc(NC(=O)c3ccccc3)s2)cc1 | -4 | -2 | 97 | 17 | 91 | / | /
O=C(N1CCN(c2ccccc2F)CC1)C12CC3CC(CC(C3)C1)C2 | 0 | 13 | 104 | 3 | 101 | / | /
CCOC(=O)C1=C(C)NC(C)=C(C(=O)OC)C1c1cccc([N+](=O)[O-])c1 (centres undefined) | 2 | -1 | 93 | 15 | 98 | / | /
CCOC(=O)c1c(C)[nH]c(C2=NNC(=NC3CC3)SC2)c1C | -3 | 3 | 107 | 77* | 105 | 73* | 101*
Cc1ccc(CNC(=O)c2ccc(Cl)c(S(N)(=O)=O)c2)n1C | 1 | -2 | 98 | -2 | 99 | / | /
COc1ccccc1NC(=O)CNC(=O)CC12CC3CC(CC(C3)C1)C2 | / | 8 | / | 80* | / | 3 | 79*
COCCNC(=O)Cn1nc(-c2ccc(C)cc2)c2ccccc2c1=O | -1 | -2 | 98 | 4 | 98 | / | /
Cc1cc(C)c2sc(N(CCCN(C)C)C(=O)c3ccc(S(=O)(=O)N4CCc5ccccc5C4)cc3)nc2c1 | / | 23 | / | 87* | / | -5 | 112*
CC(C(=O)Nc1ccccc1C#N)N1C(=O)NC2(CCCCCC2)C1=O (centres undefined) | / | 0 | / | -3 | / | / | /
COc1cccc(/C=C2/Sc3ccc(C(=O)NCCN4CCCC4)cc3NC2=O)c1 | 30* | 24 | 109 | 50* | 188* | -2 | 74*
CSCCC(NC(=O)c1ccccc1Cl)C(=O)NNC(=O)c1csc(N2CCOCC2)n1 (centres undefined) | / | 0 | / | 50* | / | -2 | 57*
NCc1cc2c3c(c1)CCCN3CCC2 | 18 | -15 | 101 | 54* | 119 | -2 | 19

Source: PubChem
